OX1R antag-1: OX1R (HCRTR1) antagonists, primary screen, fluorescence, CHO/OX1R cells, Fluo-8 calcium, orexin A. Orexin/Hypocretin receptor type 1 (Homo sapiens), O43613. Fluo-8 calcium fluorescence. inhibition, % at 5 µM. 330,000 compounds, 0.43% hits;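 active = inhibition above its plate's threshold, mean inhibition of all tested compounds on the plate plus 3 SD, cut at about 37% in these data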
Target sequence (O43613 whole entry, looked up): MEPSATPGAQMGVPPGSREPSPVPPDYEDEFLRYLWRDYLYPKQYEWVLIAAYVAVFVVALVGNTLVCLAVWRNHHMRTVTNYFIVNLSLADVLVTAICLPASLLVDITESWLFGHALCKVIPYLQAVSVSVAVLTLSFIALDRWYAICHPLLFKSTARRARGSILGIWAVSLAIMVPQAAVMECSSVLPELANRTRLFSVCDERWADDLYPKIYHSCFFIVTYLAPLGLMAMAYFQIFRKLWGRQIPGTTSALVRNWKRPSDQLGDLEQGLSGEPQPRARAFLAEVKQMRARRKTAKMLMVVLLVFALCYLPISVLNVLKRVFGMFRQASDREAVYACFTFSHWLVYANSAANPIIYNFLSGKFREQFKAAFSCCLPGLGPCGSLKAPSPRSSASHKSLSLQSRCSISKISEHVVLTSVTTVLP
TAAR1 ag: human TAAR1 agonists, primary screen, Fluo-8 calcium fluorescence, CHO RD-HGA16 cells. vehicle wells 0%, saturating PEA agonist 100%. activation, % at 3 µM. 360,000 compounds, 0.99% hits. AID 624467, 2012;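 active = activation above the mean activation of all test compounds in the run plus 3 SD, cut at about 38% in these data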
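test system = CHO RD-HGA16 cells carrying human TAAR1 plus Gα16 | schedule = 17-24 h seeding, 75 min 37 °C dye, 30 min RT | compound dosing = 3 µM single concentration | control set = DMSO and PEA EC100 | replicates = n 1 | signal = Fluo-8 fluorescence, 5 s baseline then 140 s kinetic read | measure = percent activation vs PEA EC100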
CHO parental Ca: ATP-evoked calcium signal inhibitors, parental CHO, primary screen, counter-screen for OX1R antagonist project, cell-based, fluorescence, Fluo-8 calcium dye; AID 463079, 2010; parental CHO-K1, ATP-induced calcium, Fluo-8 fluorescence; 330,000 compounds, 0.63% hits; inhibition, % at 5.6 µM;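 active = inhibition above that plate's mean sample inhibition plus 3 SD, cut at about 26% in these data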
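material = parental CHO cells | also added = ATP as calcium-mobilizing challenge | dosing = single point at 5.6 µM | detection = intracellular calcium via Fluo-8 no-wash fluorescent dye | read-out = % inhibition | benchmarks = low control ATP plus DMSO, high control DMSO only | repeats = one well per compound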
TAAR1 antagonist: human TAAR1 antagonists, primary screen, Fluo-8 calcium fluorescence, CHO RD-HGA16 cells | 360,000 compounds, 1.5% hits | inhibition, % at 3 µM | AID 624466, 2012 | Trace amine-associated receptor 1 (Homo sapiens), Q96RJ0 | antagonist;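 active = inhibition above a per-plate cutoff, the mean inhibition of test compounds on that plate plus 3 SD, cut at about 49% in these data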
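Assay system: CHO-derived RD-HGA16 cells stably expressing human TAAR1 plus Gα16. Timing: 140 s kinetic read after compound, 140 s after agonist. Technique: kinetic Fluo-8 calcium fluorescence measurement. Measure: % inhibition of agonist calcium response.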
OX1R antag-2: antagonists of human orexin 1 receptor (OX1R); OX1R-expressing cells, FRET antagonist read-out; inhibition, % at 6.6 µM; 330,000 compounds, 1.8% hits; in the data active = inhibition mostly above about 38%, no sharp cut-off; inactive = mostly below about 40%
OX1R HTRF confirm: OX1R (HCRTR1) antagonists, confirmation, cell-based, HTRF | shares compounds with OX1R antag-2 | OX1R-expressing cells, HTRF antagonist assay | inhibition, % at 6.6 µM | 1,800 compounds, 49% hits | AID 492964, 2010; in the data active = inhibition above about 55%;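 note: CHO cells expressing OX1R stimulated with orexin A at about EC80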
CHO-K1 HTRF cnt: signal inhibition in parental CHO-K1 cells, counter-screen for OX1R antagonist project, cell-based, HTRF; HTRF counterscreen; AID 493232, 2011; 1,800 compounds, 48% hits; shares compounds with OX1R antag-2; inhibition, % at 6.6 µM; in the data active = inhibition above about 17%
Of the large screens only hits and unclear results are named; the others gave an inactive call (follow-up assays come after a bar, where shown). Hits are enriched below; roughly 3.9% of the tested compounds scored in any of these assays.

CCn1c(C)c(C(=O)O)c2cc(OC)c3ccccc3c21	OX1R antag-2 99 | OX1R HTRF confirm 89 | CHO-K1 HTRF cnt inactive
CCOC(=O)c1c(=O)n(O)c2ccc(OC)cc2[n+]1[O-]	OX1R antag-2 118 | OX1R HTRF confirm inactive | CHO-K1 HTRF cnt 62
c1ccc(Cn2ncc3c(N4CCCCC4)ncnc32)cc1	none
COc1cccc(N2C(=O)C(Cc3c[nH]c4ccccc34)NC2=S)c1 (stereo unspecified)	none
O=[N+]([O-])c1ccc(-n2cnc3ccccc32)c([N+](=O)[O-])c1	OX1R antag-2 107.1 | OX1R HTRF confirm inactive | CHO-K1 HTRF cnt 44.6
CCCN1CCN(c2ccc([N+](=O)[O-])cc2C#N)CC1	OX1R antag-2 83 | OX1R HTRF confirm inactive | CHO-K1 HTRF cnt 46
Cc1ccc2nc3c(cc(C(=O)NCCc4ccccc4)c(=N)n3CCCN3CCOCC3)c(=O)n2c1	OX1R antag-2 115 | OX1R HTRF confirm 68 | CHO-K1 HTRF cnt 69
CN1C(=O)C2(OCC(C)([N+](=O)[O-])CO2)c2ccccc21 (stereo unspecified)	none
Clc1ccccc1Nc1nc(-c2cccnc2)cs1	OX1R antag-2 84.0 | OX1R HTRF confirm 76.6 | CHO-K1 HTRF cnt inactive
OC(c1ccc(F)cc1)c1ncc(-c2ccc3ccccc3c2)[nH]1 (stereo unspecified)	none (no result: OX1R antag-1, CHO parental Ca, OX1R antag-2)
c1ccc(N2CCN(c3ncnc4c3oc3ccccc34)CC2)cc1	TAAR1 antagonist 49, OX1R antag-2 90 | OX1R HTRF confirm 65 | CHO-K1 HTRF cnt inactive
CCOc1ccc(NC(=O)C2CC(=O)N(CC)C(=Nc3ccc4c(c3)OCO4)S2)cc1 (stereo unspecified)	none
CCN(CC(=O)Nc1ccccc1C(F)(F)F)C(=O)CCc1nc2ccccc2c(=O)[nH]1	OX1R antag-2 81.6 | OX1R HTRF confirm inactive | CHO-K1 HTRF cnt inactive
O=C(O)c1ccc2c3c(ncnc13)-c1ccccc1C2=O	OX1R antag-2 186 (no result: TAAR1 ag, TAAR1 antagonist) | OX1R HTRF confirm 58 | CHO-K1 HTRF cnt 98
O=C(/C=C/c1cccc([N+](=O)[O-])c1)OCC(=O)N1CCCCC1	none (no result: OX1R antag-1, CHO parental Ca, OX1R antag-2)
O=c1c2ccccc2oc2cc(C#Cc3ccccn3)ccc12	none
COc1cc(C(c2c(C)[nH][nH]c2=O)c2c(C)[nH][nH]c2=O)cc([N+](=O)[O-])c1O	OX1R antag-2 78 | OX1R HTRF confirm inactive | CHO-K1 HTRF cnt 44
Cc1cc(C)c2c(=O)[nH]c(SCc3ccc([N+](=O)[O-])cc3)nc2n1	none
O=C1c2cc(S(=O)(=O)N(CCO)CCO)ccc2-c2ccc(S(=O)(=O)N(CCO)CCO)cc21	OX1R antag-2 111 | OX1R HTRF confirm 71 | CHO-K1 HTRF cnt 72
Cc1ccc(Oc2c(C(N)=O)cc([N+](=O)[O-])cc2[N+](=O)[O-])cc1	OX1R antag-2 104.6 | OX1R HTRF confirm 79.6 | CHO-K1 HTRF cnt 76.5
CC1(C(=O)Nc2ccccc2F)CCN1C(=O)Cc1ccc(-c2ccccc2)cc1 (stereo unspecified)	none (no result: OX1R antag-1, CHO parental Ca, OX1R antag-2)
COc1ccc(C(O)c2nc(-c3ccc(F)c(Cl)c3)cs2)cc1 (stereo unspecified)	none (no result: OX1R antag-1, CHO parental Ca, OX1R antag-2)
COc1ccc(-c2csc(Nc3ccc(Oc4ccccc4)cc3)n2)cc1	none (no result: OX1R antag-1, CHO parental Ca, OX1R antag-2)
CCC(=O)N1CCN(c2nc3ccccc3s2)CC1	none
O=c1oc2ccccc2cc1-c1cn2ccccc2n1	OX1R antag-2 95.3 | OX1R HTRF confirm 71.9 | CHO-K1 HTRF cnt 19.8
Nc1ccc2ccc(NS(=O)(=O)N3CCCCC3)cc2c1	none (no result: OX1R antag-1, CHO parental Ca, OX1R antag-2)
CC(=O)N1CCN(c2ccc([N+](=O)[O-])cc2C#N)CC1	OX1R antag-2 100 | OX1R HTRF confirm inactive | CHO-K1 HTRF cnt 47
O=C(Nc1ccn(Cc2c(F)c(F)cc(F)c2F)n1)c1ccc(COc2ccccc2Cl)cc1	none (no result: TAAR1 ag, TAAR1 antagonist)
O=C(Nc1ccc2c(c1)OCCO2)C(CCc1ccccc1)N1CCC(Cc2ccccc2)CC1 (stereo unspecified)	none (no result: OX1R antag-1, CHO parental Ca, OX1R antag-2)
